Experimental data as given in ChEMBL document CHEMBL1121899, “Biological activities of photoaffinity labeling analogues of kinins and their irreversible effects on kinin receptors” (1981).
Where a SMILES comes first, the peptide text is derived from it.

Columns and labels:
Oryctolagus cuniculus [1] = species: Oryctolagus cuniculus; assay: The compound was tested in vitro on rabbit aorta for residual response in presence of ultraviolet light; assay type: functional
Outline: (§1)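 Aorta strips in cycloheximide were challenged twice with [des-Arg⁹]BK and checked with 3 µM noradrenaline and 0.2 µM [Sar¹]angiotensin II. They were then incubated with 100 µM (4'-amino)Phe plus the photolabel and irradiated 10 min around 365 nm (18 mW/cm²). This was done once or twice. Residual [des-Arg⁹]BK response at 60 min was expressed as percent of reference tissues.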

[2] = target: T1, B1 bradykinin receptor (Homo sapiens) (UniProt P46663); assay: Intrinsic activity was determined; assay type: functional; details: Oryctolagus cuniculus
T1 sequence (whole entry): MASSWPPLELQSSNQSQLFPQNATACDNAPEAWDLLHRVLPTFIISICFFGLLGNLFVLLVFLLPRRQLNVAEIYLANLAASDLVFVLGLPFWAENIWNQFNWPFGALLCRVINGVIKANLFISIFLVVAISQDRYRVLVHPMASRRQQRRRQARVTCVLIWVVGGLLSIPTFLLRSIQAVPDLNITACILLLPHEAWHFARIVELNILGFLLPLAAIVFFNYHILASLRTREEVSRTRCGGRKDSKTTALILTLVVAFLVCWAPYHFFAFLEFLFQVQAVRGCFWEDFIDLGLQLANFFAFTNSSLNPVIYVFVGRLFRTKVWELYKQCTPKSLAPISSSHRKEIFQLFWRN

Oryctolagus cuniculus [3] = species: Oryctolagus cuniculus; assay: Competitive protection towards rabbit aorta in the presence of light; assay type: functional
Outline: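 Rabbit aorta strips (B1), with cycloheximide 10 µg/mL present after 3 h equilibration. Tissue pretreated with 50 µM [Leu⁸,des-Arg⁹]BK before the photolabel, scavenger (4'-amino)Phe 100 µM, and 10 min irradiation around 365 nm (18 mW/cm²). Residual [des-Arg⁹]BK response read 60 min after treatment, relative to reference tissues.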

Oryctolagus cuniculus [4] = species: Oryctolagus cuniculus; assay: In vitro 50 % Maximal response in rabbit aorta expressing B1 receptor; assay type: functional; details: read-out: ED50 (the source's name)
Oryctolagus cuniculus [5] = species: Oryctolagus cuniculus; assay: The compound was tested in vitro on rabbit aorta for residual response in absence of ultraviolet light; assay type: functional
Outline: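 Aorta strips were treated as in the photolabeling protocol but without light, or with light alone. Residual [des-Arg⁹]BK response was measured 60 min later against reference tissues. Darkroom testing was done in triplicate for the visible-light-absorbing analogue.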

Oryctolagus cuniculus [6] = species: Oryctolagus cuniculus; assay: The compound was tested in vitro (2.0 uM) on rabbit jugular vein for residual response in absence of ultraviolet light; assay type: functional
Outline: (§2)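 Jugular vein strips were treated exactly as in the photolabeling protocol (scavenger 100 µM (4'-amino)Phe plus analogue) but without light. Residual BK response was measured 60 min after the last treatment against reference tissues. Results were discarded if reference tissues lost over 25% sensitivity.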

[7] = target: T2, B2 bradykinin receptor (Homo sapiens) (UniProt P30411); assay: In vitro 50 % Maximal response in jugular vein expressing B2 receptor; assay type: functional; details: Oryctolagus cuniculus
T2 sequence (whole entry): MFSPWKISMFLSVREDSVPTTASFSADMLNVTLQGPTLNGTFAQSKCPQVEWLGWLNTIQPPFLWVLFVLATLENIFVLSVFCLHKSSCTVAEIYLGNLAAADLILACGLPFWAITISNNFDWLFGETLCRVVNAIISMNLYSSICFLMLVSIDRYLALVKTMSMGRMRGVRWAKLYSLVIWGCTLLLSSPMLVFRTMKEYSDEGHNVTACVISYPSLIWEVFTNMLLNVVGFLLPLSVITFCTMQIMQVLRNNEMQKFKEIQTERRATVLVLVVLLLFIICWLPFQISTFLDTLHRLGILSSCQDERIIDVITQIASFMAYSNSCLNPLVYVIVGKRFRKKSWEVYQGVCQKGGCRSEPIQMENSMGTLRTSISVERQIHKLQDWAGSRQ
Outline: (§3)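 Isolated rabbit jugular vein strips were equilibrated about 2 h with protease inhibitor SQ 14225 (100 ng/mL) under incandescent light, with no UV. pD₂ was taken as −log of the half-maximal concentration. Relative affinity is given as percent of BK. Specificity was checked by desensitization with BK or an analogue. Antagonists were given as pA₂ from the ID₅₀ that reduces a double agonist dose to a single-dose response.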

[8] = target: T2, B2 bradykinin receptor (Homo sapiens); assay: Percent agonistic activity in rabbit jugular vein expressing B2 receptor relative to bradykinin; assay type: functional; details: Oryctolagus cuniculus; outline: as §3
Oryctolagus cuniculus [9] = species: Oryctolagus cuniculus; assay: The compound was tested in vitro (0.1 uM) on rabbit jugular vein for residual response in presence of ultraviolet light; assay type: functional
Outline: (§4)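 Jugular vein strips were challenged twice with BK and checked with 1 µM [Nle¹¹]substance P and 7 µM histamine. They were then incubated with 100 µM (4'-amino)Phe plus the photolabel and irradiated 10 min around 365 nm (18 mW/cm²) at maximal contraction or after 5 min. This was done once or twice. BK response at 60 min was expressed as percent of reference tissues, rechecked every 45 min.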

Oryctolagus cuniculus [10] = species: Oryctolagus cuniculus; assay: The compound was tested in vitro (0.2 uM) on rabbit jugular vein for residual response in presence of ultraviolet light; assay type: functional; outline: as §4
Oryctolagus cuniculus [11] = species: Oryctolagus cuniculus; assay: The compound was tested in vitro (3 uM) on rabbit jugular vein for residual response in absence of ultraviolet light; assay type: functional; outline: as §2
[12] = tested on: B2 bradykinin receptor (Oryctolagus cuniculus); assay: Relative affinity against B2 receptor relative to bradykinin
[13] = tested on: B2 bradykinin receptor (Oryctolagus cuniculus); assay: Agonistic activity (pD2) in rabbit jugular vein expressing B2 receptor relative to bradykinin
Oryctolagus cuniculus [14] = species: Oryctolagus cuniculus; assay: The compound was tested (0.5 micro M) in vitro on rabbit jugular vein for residual response in presence of ultraviolet light; assay type: functional; outline: as §4
[15] = tested on: B2 bradykinin receptor (Oryctolagus cuniculus); assay: In vitro 50 % Maximal response in jugular vein expressing B2 receptor
[16] = tested on: B2 bradykinin receptor (Oryctolagus cuniculus); assay: In vitro 50 % Maximal response in rabbit jugular vein expressing B2 receptor
Oryctolagus cuniculus [17] = species: Oryctolagus cuniculus; assay: The compound was tested in vitro (1.0 uM) on rabbit jugular vein for residual response in presence of ultraviolet light; assay type: functional; outline: as §4
Oryctolagus cuniculus [18] = species: Oryctolagus cuniculus; assay: Competitive protection towards rabbit jugular vein in the presence of light; assay type: functional
Outline: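 Rabbit jugular vein strips (B2), with SQ 14225 100 ng/mL present after about 2 h equilibration. 5 µM BK added before the photolabel, scavenger (4'-amino)Phe 100 µM, and 10 min irradiation around 365 nm (18 mW/cm²). Residual BK response read 60 min after treatment, relative to reference tissues.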

Oryctolagus cuniculus [19] = species: Oryctolagus cuniculus; assay: The compound was tested in vitro (0.1 uM) on rabbit aorta for residual response in presence of ultraviolet light; assay type: functional; details: in the assay text read “rabbit jugular vein” for “rabbit aorta”; outline: as §1

[N-]=[N+]=Nc1ccc(C[C@H](NC(=O)[C@@H]2CCCN2C(=O)[C@H](CO)NC(=O)[C@H](Cc2ccccc2)NC(=O)CNC(=O)[C@@H]2CCCN2C(=O)[C@@H]2CCCN2C(=O)[C@@H](N)CCCN=C(N)N)C(=O)O)cc1
Response (Oryctolagus cuniculus [1]): 37% | Alpha E [2]: 0 | Competitive protection (Oryctolagus cuniculus [3]): 95 | EC50 (Oryctolagus cuniculus [4]): 8.56 µM

N#[N+]c1ccc(C[C@H](NC(=O)[C@@H]2CCCN2C(=O)[C@H](CO)NC(=O)[C@H](Cc2ccccc2)NC(=O)CNC(=O)[C@@H]2CCCN2C(=O)[C@@H]2CCCN2C(=O)[C@@H](N)CCCN=C(N)N)C(=O)O)cc1
Response (Oryctolagus cuniculus [5]): 95% | Alpha E [2]: 1 | EC50 (Oryctolagus cuniculus [4]): 0.824 µM

N#[N+]c1ccc(C[C@H](NC(=O)[C@@H]2CCCN2C(=O)[C@H](CO)NC(=O)[C@H](Cc2ccccc2)NC(=O)CNC(=O)[C@@H]2CCCN2C(=O)[C@@H]2CCCN2C(=O)[C@@H](N)CCCN=C(N)N)C(=O)N[C@@H](CCCN=C(N)N)C(=O)O)cc1 (HELM PEPTIDE1{R.P.P.G.F.S.P.[N#[N+]c1ccc(C[C@H](N[*:1])C(=O)[*:2])cc1].R}$$$$V2.0)
Response (Oryctolagus cuniculus [6]): 94% | Alpha E [2]: 1 | ED50 [7]: 0.025 µM | Relative affinity [8]: 9%

NC(N)=NCCC[C@H](NC(=O)[C@H](Cc1ccc([N+](=O)[O-])cc1)NC(=O)[C@@H]1CCCN1C(=O)[C@H](CO)NC(=O)[C@H](Cc1ccccc1)NC(=O)CNC(=O)[C@@H]1CCCN1C(=O)[C@@H]1CCCN1C(=O)[C@@H](N)CCCN=C(N)N)C(=O)O (HELM PEPTIDE1{R.P.P.G.F.S.P.[O=C([C@H](Cc1ccc([N+](=O)[O-])cc1)N[*:1])[*:2]].R}$$$$V2.0)
Response (Oryctolagus cuniculus [9]): 91% | Alpha E [2]: 1 | ED50 [7]: 0.0066 µM | Relative affinity [8]: 25%

[N-]=[N+]=Nc1ccc(C[C@H](NC(=O)[C@@H]2CCCN2C(=O)[C@H](CO)NC(=O)[C@H](Cc2ccccc2)NC(=O)CNC(=O)[C@@H]2CCCN2C(=O)[C@@H]2CCCN2C(=O)[C@@H](N)CCCN=C(N)N)C(=O)N[C@@H](CCCN=C(N)N)C(=O)O)cc1 (HELM PEPTIDE1{R.P.P.G.F.S.P.[[N-]=[N+]=Nc1ccc(C[C@H](N[*:1])C(=O)[*:2])cc1].R}$$$$V2.0)
Response (Oryctolagus cuniculus [10]): 85% | Alpha E [2]: 1 | ED50 [7]: 0.007 µM | Relative affinity [8]: 23%

N#[N+]c1ccc(C[C@H](NC(=O)CNC(=O)[C@@H]2CCCN2C(=O)[C@@H]2CCCN2C(=O)[C@@H](N)CCCN=C(N)N)C(=O)N[C@@H](CO)C(=O)N2CCC[C@H]2C(=O)N[C@@H](Cc2ccccc2)C(=O)N[C@@H](CCCN=C(N)N)C(=O)O)cc1 (HELM PEPTIDE1{R.P.P.G.[N#[N+]c1ccc(C[C@H](N[*:1])C(=O)[*:2])cc1].S.P.F.R}$$$$V2.0)
Response (Oryctolagus cuniculus [11]): 92% | Alpha E [2]: 1 | ED50 [7]: 0.025 µM | Relative affinity [12]: 9% | pD [13]: 7.73 M

NC(N)=NCCC[C@H](NC(=O)[C@H](Cc1ccccc1)NC(=O)[C@@H]1CCCN1C(=O)[C@H](CO)NC(=O)[C@H](Cc1ccc([N+](=O)[O-])cc1)NC(=O)CNC(=O)[C@@H]1CCCN1C(=O)[C@@H]1CCCN1C(=O)[C@@H](N)CCCN=C(N)N)C(=O)O (HELM PEPTIDE1{R.P.P.G.[O=C([C@H](Cc1ccc([N+](=O)[O-])cc1)N[*:1])[*:2]].S.P.F.R}$$$$V2.0)
Response (Oryctolagus cuniculus [14]): 88% | Alpha E [2]: 1 | Relative affinity [8]: 7% | ED50 [15]: 0.024 µM | pD [16]: 7.62 M

[N-]=[N+]=Nc1ccc(C[C@H](NC(=O)CNC(=O)[C@@H]2CCCN2C(=O)[C@@H]2CCCN2C(=O)[C@@H](N)CCCNC(=N)N)C(=O)N[C@@H](CO)C(=O)N2CCC[C@H]2C(=O)N[C@@H](Cc2ccccc2)C(=O)N[C@@H](CCCNC(=N)N)C(=O)O)cc1 (HELM PEPTIDE1{R.P.P.G.[[N-]=[N+]=Nc1ccc(C[C@H](N[*:1])C(=O)[*:2])cc1].S.P.F.R}$$$$V2.0)
Response (Oryctolagus cuniculus [17]): 44% | Alpha E [2]: 1 | Competitive protection (Oryctolagus cuniculus [18]): 91 | ED50 [7]: 0.01 µM | Relative affinity [8]: 17%

H-RPPGFSPFR-OH [BRADYKININ]
Response (Oryctolagus cuniculus [19]): 92% | Alpha E [2]: 1 | ED50 [7]: 0.00165 µM | Relative affinity [8]: 100%
